Measurements published in ChEMBL document CHEMBL1121726, “Pyrazolopyrimidine nucleosides. 12. Synthesis and biological activity of certain pyrazolo[3,4-d]pyrimidine nucleosides related to adenosine” (1981).
Calls of active or inactive are those of the source. The calls are words filed in the database; no cut-off is given here.

Experiments:
L1210 [1] = experiment: Increase in life span of tumor L1210 leukemic mice 1-5 days after 200 mg/kg administered; type: functional, Mus musculus
Procedure, shortened: (§1)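 Mice bearing L1210 or P388 leukemia were injected with drug at the listed dose per injection on the listed days after tumor-cell inoculation. ILS was the percentage increase in life span of treated mice over untreated tumor-bearing controls.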

L1210 [2] = experiment: Toxicity against L1210 leukemic cells 1-5 days after administration of 200 mg/kg of the compound; No higher dose tested; type: functional, organism-based; parameters: dose 200 mg/kg; details: Mus musculus
Procedure, shortened: (§2)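 Mice bearing L1210 or P388 leukemia were injected at the stated dose per injection on the listed days after tumor-cell inoculation. Host toxicity scores whether higher doses on the same schedule caused drug-induced shortening of life span: y = yes, n = no, nt = no higher dose tested.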

L1210 [3] = experiment: Toxicity against L1210 leukemic cells 1-9 days after administration of 100 mg/kg of the compound; nt= No higher dose tested; type: functional, organism-based; parameters: dose 100 mg/kg; details: Mus musculus; procedure, shortened: as §2
L1210 [4] = experiment: In vitro inhibition of growth of L1210 mouse leukemic cells; type: functional; details: read-out: ID50 (the source's name)
Procedure, shortened: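 L1210 cells grown in static suspension culture in Fischer's medium for leukemic cells of mice, exposed to a range of test-compound concentrations. Growth rate measured over 3 days.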

L1210 [5] = experiment: Increase in life span of tumor L1210 leukemic mice 1-9 days after 100 mg/kg administered; type: functional, Mus musculus; procedure, shortened: as §1
L1210 [6] = experiment: Toxicity against L1210 leukemic cells 1-5 days after administration of 400 mg/kg of the compound; nt= No higher dose tested; type: functional, organism-based; parameters: dose 400 mg/kg; details: Mus musculus; procedure, shortened: as §2
L1210 [7] = experiment: Increase in life span of tumor L1210 leukemic mice 1-5 days after 400 mg/kg administered; type: functional, Mus musculus; procedure, shortened: as §1
L1210 [8] = experiment: Increase in life span of tumor L1210 leukemic mice 1-5 day after 50 mg/kg administered; type: functional, Mus musculus; procedure, shortened: as §1
L1210 [9] = experiment: […] against L1210 leukemic cells 1-5 days after administration of 50 mg/kg of the compound; Yes; type: functional, organism-based; parameters: dose 50 mg/kg; details: Mus musculus
L1210 [10] = experiment: Toxicity against L1210 leukemic cells 1-5 days after administration of 200 mg/kg of the compound; nt= No higher dose tested; type: functional, organism-based; parameters: dose 200 mg/kg; details: Mus musculus
Procedure, shortened: (§3)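 Host toxicity was scored in leukemia-bearing mice as drug-induced shortening of life span when higher doses were given on the same schedule: y = yes, n = no, nt = no higher dose tested.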

P388 [11] = experiment: Toxicity against P388 leukemic cells 1-9 days after administration of 6 mg/kg of the compound; y= Yes; type: functional, organism-based; parameters: dose 6 mg/kg; details: Mus musculus; procedure, shortened: as §3
P388 [12] = experiment: Increase in life span of tumor P388 leukemic mice 1-9 days after 6 mg/kg administered; type: functional, Mus musculus; procedure, shortened: as §1
L1210 [13] = experiment: Number of mice surviving 1-5 days after 200 mg/kg administered; 2/6; type: functional, Mus musculus
L1210 [14] = experiment: Increase in life span of tumor L1210 leukemic mice 1-5 days after 12.5 mg/kg administered; type: functional, Mus musculus; procedure, shortened: as §1
L1210 [15] = experiment: […] against L1210 leukemic cells 1-5 days after administration of 12.5 mg/kg of the compound; Yes; details: Mus musculus
L1210 [16] = experiment: Increase in life span of tumor L1210 leukemic mice 1-9 days after 200 mg/kg administered; type: functional, Mus musculus; procedure, shortened: as §1
L1210 [17] = experiment: Toxicity against L1210 leukemic cells 1-9 days after administration of 200 mg/kg of the compound; Yes; type: functional, organism-based; parameters: dose 200 mg/kg; details: Mus musculus; procedure, shortened: as §2
L1210 [18] = experiment: […] against L1210 leukemic cells 1-5 days after administration of 400 mg/kg of the compound; No higher dose tested; type: functional, organism-based; parameters: dose 400 mg/kg; details: Mus musculus
P388 (Mus musculus) = experiment: Increase in life span of tumor P388 leukemic mice 1-9 days after 9.3 mg/kg administered
L1210 [19] = experiment: Number of mice surviving 1 day after 133 mg/kg administered; 1/6; type: functional, Mus musculus
P388 [20] = experiment: Toxicity against P388 leukemic cells 1-9 days after administration of 25 mg/kg of the compound; No; type: functional, organism-based; parameters: dose 25 mg/kg; details: Mus musculus; procedure, shortened: as §2
P388 [21] = experiment: Increase in life span of tumor P388 leukemic mice 1-9 days after 25 mg/kg administered; type: functional, Mus musculus
L1210 [22] = experiment: Increase in life span of tumor L1210 leukemic mice 1 day after 133 mg/kg administered; type: functional, Mus musculus; procedure, shortened: as §1
L1210 [23] = experiment: Toxicity against L1210 leukemic cells 1 day after administration of 133 mg/kg of the compound; No; type: functional, organism-based; parameters: dose 133 mg/kg; details: Mus musculus; procedure, shortened: as §2
L1210 [24] = experiment: Toxicity against L1210 leukemic cells 1-5 days after administration of 25 mg/kg of the compound; Yes; type: functional, organism-based; parameters: dose 25 mg/kg; details: Mus musculus; procedure, shortened: as §2
P388 [25] = experiment: Increase in life span of tumor P388 leukemic mice 1-9 days after 40 mg/kg administered; type: functional, Mus musculus; procedure, shortened: as §1
L1210 [26] = experiment: Number of mice surviving 1 day after 25 mg/kg administered; 2/12; type: functional, Mus musculus
L1210 [27] = experiment: Increase in life span of tumor L1210 leukemic mice 1-5 days after 25 mg/kg administered; type: functional, Mus musculus; procedure, shortened: as §1
P388 [28] = experiment: Toxicity against P388 leukemic cells 1-9 days after administration of 40 mg/kg of the compound; Yes; type: functional, organism-based; parameters: dose 40 mg/kg; details: Mus musculus; procedure, shortened: as §3
L1210 [29] = experiment: […] against L1210 leukemic cells 1-9 days after administration of 400 mg/kg of the compound; No higher dose tested; type: functional, organism-based; parameters: dose 400 mg/kg; details: Mus musculus
L1210 [30] = experiment: Increase in life span of tumor L1210 leukemic mice 1-9 days after 400 mg/kg administered; type: functional, Mus musculus; procedure, shortened: as §1

CN(C)c1ncnc2c1cnn2C1O[C@H](CO)[C@@H](O)[C@H]1O (some centres undefined)
ILS (L1210 [1]): 0 | Toxicity (L1210 [2]): No higher dose tested

N#Cc1nn(C2O[C@H](CO)[C@@H](O)[C@H]2O)c2ncnc(N)c12 (some centres undefined)
Toxicity (L1210 [3]): No higher dose tested | IC50 (L1210 [4]): 79 nM | ILS (L1210 [5]): 27

OC[C@H]1OC(n2ncc3c(S)ncnc32)[C@H](O)[C@@H]1O (some centres undefined)
Toxicity (L1210 [6]): No higher dose tested | ILS (L1210 [7]): -6

CN(C)/C=N/c1ncnc2c1cnn2C1O[C@H](CO)[C@@H](O)[C@H]1O (some centres undefined)
ILS (L1210 [8]): 12 | IC50 (L1210 [4]): 600 nM | Toxicity (L1210 [9]): Active

NC(=O)c1nn(C2O[C@H](CO)[C@@H](O)[C@H]2O)c2ncnc(N)c12 (some centres undefined)
Toxicity (L1210 [10]): No higher dose tested | ILS (L1210 [1]): 136 | IC50 (L1210 [4]): 100 nM | Toxicity (P388 [11]): No higher dose tested | ILS (P388 [12]): 90 | Cures (L1210 [13]): 2

OC[C@H]1OC(n2ncc3c(NO)ncnc32)[C@H](O)[C@@H]1O (some centres undefined)
IC50 (L1210 [4]): 10000 nM | ILS (L1210 [14]): 14 | Toxicity (L1210 [15]): Active

NNc1ncnc2c1cnn2C1O[C@H](CO)[C@@H](O)[C@H]1O (some centres undefined)
ILS (L1210 [16]): 12 | Toxicity (L1210 [17]): Active | IC50 (L1210 [4]): 60000 nM

OC[C@H]1OC(n2ncc3c(Nc4ccccc4)ncnc32)[C@H](O)[C@@H]1O (some centres undefined)
Toxicity (L1210 [18]): No higher dose tested | ILS (L1210 [7]): -4

Nc1ncnc2c1ncn2[C@@H]1O[C@H](CO)[C@@H](O)[C@H]1O [ADENOSINE]
ILS (P388 (Mus musculus)): 24 | Cures (L1210 [19]): 1 | IC50 (L1210 [4]): 400 nM | Toxicity (P388 [20]): Not toxic | ILS (P388 [21]): 54 | ILS (L1210 [22]): 48 | Toxicity (L1210 [23]): Not toxic

N=C(N)c1nn(C2O[C@H](CO)[C@@H](O)[C@H]2O)c2ncnc(N)c12 (some centres undefined)
Toxicity (L1210 [24]): Active | ILS (P388 [25]): 29 | Cures (L1210 [26]): 2 | ILS (L1210 [27]): 98 | Toxicity (P388 [28]): Active

OC[C@H]1OC(n2ncc3c(N/N=C/c4ccc(N(CCCl)CCCl)cc4)ncnc32)[C@H](O)[C@@H]1O (some centres undefined)
Toxicity (L1210 [29]): No higher dose tested | ILS (L1210 [30]): -7 | IC50 (L1210 [4]): ~10000 nM
